One block for each compound: values may come before it.
What was measured:
[1] = target: Bromodomain-containing protein 4 (Homo sapiens, UniProt O60885); assay: Inhibition of BRD4 isoform 1 by AlphaScreen assay
In short: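 His-tagged bromodomain protein preincubated 30 min at room temperature with compound in 50 mM HEPES, 100 mM NaCl, 0.1% BSA, pH 7.4, plus 0.05% CHAPS; biotinylated peptide added for a further 30 min; streptavidin donor and nickel chelate acceptor beads (25 µg/ml each) then added, 60 min in the dark.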

[2] = Tmax in mouse at 2 mg/kg, sc; format: ADME, organism-based; set-up: dose 2 mg/kg, route subcutaneous; settings: in vivo
[3] = Half life in mouse at 2 mg/kg, sc; format: ADME, organism-based; set-up: dose 2 mg/kg, route subcutaneous; settings: in vivo
[4] = Cmax in mouse at 2 mg/kg, sc; format: ADME, organism-based; set-up: dose 2 mg/kg, route subcutaneous; settings: in vivo
[5] = Protein binding in rat plasma; format: ADME, cell-free; settings: read-out: PPB (converted)
[6] = Drug concentration in rat gut at 1 mg/kg, iv measured 7 hrs post dose; format: ADME, organism-based; set-up: dose 1 mg/kg, route intravenous; settings: read-out: Drug uptake
[7] = Oral bioavailability […] in rat at 2 mg/kg; format: ADME, organism-based; settings: in vivo
Liver microsomes = assay: Half life in rat liver microsomes; format: ADME, Microsome
[8] = Half life in rat at 1 mg/kg, iv; format: ADME, organism-based; set-up: dose 1 mg/kg, route intravenous; settings: in vivo
[9] = Plasma clearance in rat at 1 mg/kg, iv; format: ADME, organism-based; set-up: dose 1 mg/kg, route intravenous
[10] = Volume of distribution in rat at 1 mg/kg, iv; format: ADME, organism-based; set-up: dose 1 mg/kg, route intravenous; settings: in vivo
[11] = target: Bromodomain adjacent to zinc finger domain protein 2B (Homo sapiens) (UniProt Q9UIF8); assay: Binding affinity to BAZ2B assessed as change in melting temperature at 10 uM by thermal shift assay
[12] = target: Histone acetyltransferase KAT2B (Homo sapiens) (UniProt Q92831); assay: Binding affinity to PCAF assessed as change in melting temperature at 10 uM by thermal shift assay
[13] = target: Protein polybromo-1 (Homo sapiens) (UniProt Q86U86); assay: Binding affinity to pb1 isoform 5 assessed as change in melting temperature at 10 uM by thermal shift assay
[14] = target: Bromodomain testis-specific protein (Homo sapiens) (UniProt Q58F21); assay: Binding affinity to BRDT isoform 1 assessed as change in melting temperature at 10 uM by thermal shift assay
[15] = target: Bromodomain-containing protein 3 (Homo sapiens) (UniProt Q15059); assay: Binding affinity to BRD3 isoform 2 assessed as change in melting temperature at 10 uM by thermal shift assay
[16] = target: Bromodomain-containing protein 3 (Homo sapiens) (UniProt Q15059); assay: Binding affinity to BRD3 isoform 1 assessed as change in melting temperature at 10 uM by thermal shift assay
[17] = target: Bromodomain-containing protein 2 (Homo sapiens) (UniProt P25440); assay: Binding affinity to BRD2 isoform 2 assessed as change in melting temperature at 10 uM by thermal shift assay
[18] = target: Bromodomain-containing protein 2 (Homo sapiens) (UniProt P25440); assay: Binding affinity to BRD2 isoform 1 assessed as change in melting temperature at 10 uM by thermal shift assay
CREB-binding protein [19] = target: T1, CREB-binding protein (Homo sapiens, UniProt Q92793); assay: Binding affinity to CREBBP assessed as change in melting temperature at 10 uM by thermal shift assay
CREB-binding protein [20] = target: T1, CREB-binding protein; assay: Binding affinity to CREBBP by SPR method
PBMC = assay: Inhibition of LPS-induced IL6 production in human PBMC by ELISA; format: functional, cell-based
In short: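 Mononuclear cells washed in Ca/Mg-free PBS, then RPMI + 5% FBS; plated at 2E5 cells/well. Compound added at 0.1% DMSO final and preincubated 30 min; stimulated with ultrapure LPS O111:B4 at 0.5 ng/ml final. Supernatants collected after 20 h; cytokines measured by multiplex ELISA.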

Chain of Bromodomain-containing protein 2 (Homo sapiens) (P25440 whole entry, looked up, canonical isoform): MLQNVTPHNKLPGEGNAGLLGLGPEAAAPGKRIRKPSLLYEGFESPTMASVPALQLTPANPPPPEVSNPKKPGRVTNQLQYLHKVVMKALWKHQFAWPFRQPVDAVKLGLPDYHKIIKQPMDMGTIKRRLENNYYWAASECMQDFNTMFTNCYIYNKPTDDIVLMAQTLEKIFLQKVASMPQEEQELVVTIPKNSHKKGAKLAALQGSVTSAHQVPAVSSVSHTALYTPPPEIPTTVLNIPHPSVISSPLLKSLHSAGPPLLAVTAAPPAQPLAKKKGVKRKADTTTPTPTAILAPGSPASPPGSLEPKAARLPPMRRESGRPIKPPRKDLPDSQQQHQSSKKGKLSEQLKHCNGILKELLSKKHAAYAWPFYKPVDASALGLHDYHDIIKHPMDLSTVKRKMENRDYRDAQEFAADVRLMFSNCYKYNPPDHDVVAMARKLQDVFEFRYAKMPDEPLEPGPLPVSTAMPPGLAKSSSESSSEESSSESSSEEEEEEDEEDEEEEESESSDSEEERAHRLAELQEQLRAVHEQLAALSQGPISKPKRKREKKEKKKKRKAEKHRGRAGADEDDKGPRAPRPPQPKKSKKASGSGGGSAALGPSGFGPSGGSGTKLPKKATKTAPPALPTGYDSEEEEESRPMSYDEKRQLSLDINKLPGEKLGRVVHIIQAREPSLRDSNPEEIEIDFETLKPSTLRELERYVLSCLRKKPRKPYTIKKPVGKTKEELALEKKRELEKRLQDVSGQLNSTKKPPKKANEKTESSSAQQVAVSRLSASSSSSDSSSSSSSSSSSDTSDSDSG
Chain of Bromodomain-containing protein 3 (Homo sapiens) (Q15059 2-726 limits assumed): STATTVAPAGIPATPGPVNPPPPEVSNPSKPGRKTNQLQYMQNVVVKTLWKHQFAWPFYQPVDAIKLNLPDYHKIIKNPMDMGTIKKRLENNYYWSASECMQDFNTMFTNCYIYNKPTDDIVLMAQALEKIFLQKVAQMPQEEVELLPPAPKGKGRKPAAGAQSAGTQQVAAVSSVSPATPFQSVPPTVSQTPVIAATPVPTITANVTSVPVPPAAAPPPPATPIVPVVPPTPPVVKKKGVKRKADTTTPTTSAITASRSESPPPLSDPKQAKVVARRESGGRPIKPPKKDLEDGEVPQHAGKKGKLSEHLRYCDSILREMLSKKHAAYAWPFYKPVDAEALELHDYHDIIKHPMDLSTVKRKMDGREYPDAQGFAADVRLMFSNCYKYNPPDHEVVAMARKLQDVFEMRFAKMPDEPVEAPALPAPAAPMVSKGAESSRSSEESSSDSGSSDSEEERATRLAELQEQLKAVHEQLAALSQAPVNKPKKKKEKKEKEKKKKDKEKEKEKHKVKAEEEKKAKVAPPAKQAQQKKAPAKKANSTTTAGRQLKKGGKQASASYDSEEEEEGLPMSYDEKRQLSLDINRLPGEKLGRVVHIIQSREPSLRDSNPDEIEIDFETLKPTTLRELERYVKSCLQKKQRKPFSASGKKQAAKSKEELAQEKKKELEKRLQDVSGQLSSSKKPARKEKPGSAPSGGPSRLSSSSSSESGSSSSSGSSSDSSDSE
Chain of Bromodomain adjacent to zinc finger domain protein 2B (Homo sapiens) (Q9UIF8 whole entry, the tested form may be a part): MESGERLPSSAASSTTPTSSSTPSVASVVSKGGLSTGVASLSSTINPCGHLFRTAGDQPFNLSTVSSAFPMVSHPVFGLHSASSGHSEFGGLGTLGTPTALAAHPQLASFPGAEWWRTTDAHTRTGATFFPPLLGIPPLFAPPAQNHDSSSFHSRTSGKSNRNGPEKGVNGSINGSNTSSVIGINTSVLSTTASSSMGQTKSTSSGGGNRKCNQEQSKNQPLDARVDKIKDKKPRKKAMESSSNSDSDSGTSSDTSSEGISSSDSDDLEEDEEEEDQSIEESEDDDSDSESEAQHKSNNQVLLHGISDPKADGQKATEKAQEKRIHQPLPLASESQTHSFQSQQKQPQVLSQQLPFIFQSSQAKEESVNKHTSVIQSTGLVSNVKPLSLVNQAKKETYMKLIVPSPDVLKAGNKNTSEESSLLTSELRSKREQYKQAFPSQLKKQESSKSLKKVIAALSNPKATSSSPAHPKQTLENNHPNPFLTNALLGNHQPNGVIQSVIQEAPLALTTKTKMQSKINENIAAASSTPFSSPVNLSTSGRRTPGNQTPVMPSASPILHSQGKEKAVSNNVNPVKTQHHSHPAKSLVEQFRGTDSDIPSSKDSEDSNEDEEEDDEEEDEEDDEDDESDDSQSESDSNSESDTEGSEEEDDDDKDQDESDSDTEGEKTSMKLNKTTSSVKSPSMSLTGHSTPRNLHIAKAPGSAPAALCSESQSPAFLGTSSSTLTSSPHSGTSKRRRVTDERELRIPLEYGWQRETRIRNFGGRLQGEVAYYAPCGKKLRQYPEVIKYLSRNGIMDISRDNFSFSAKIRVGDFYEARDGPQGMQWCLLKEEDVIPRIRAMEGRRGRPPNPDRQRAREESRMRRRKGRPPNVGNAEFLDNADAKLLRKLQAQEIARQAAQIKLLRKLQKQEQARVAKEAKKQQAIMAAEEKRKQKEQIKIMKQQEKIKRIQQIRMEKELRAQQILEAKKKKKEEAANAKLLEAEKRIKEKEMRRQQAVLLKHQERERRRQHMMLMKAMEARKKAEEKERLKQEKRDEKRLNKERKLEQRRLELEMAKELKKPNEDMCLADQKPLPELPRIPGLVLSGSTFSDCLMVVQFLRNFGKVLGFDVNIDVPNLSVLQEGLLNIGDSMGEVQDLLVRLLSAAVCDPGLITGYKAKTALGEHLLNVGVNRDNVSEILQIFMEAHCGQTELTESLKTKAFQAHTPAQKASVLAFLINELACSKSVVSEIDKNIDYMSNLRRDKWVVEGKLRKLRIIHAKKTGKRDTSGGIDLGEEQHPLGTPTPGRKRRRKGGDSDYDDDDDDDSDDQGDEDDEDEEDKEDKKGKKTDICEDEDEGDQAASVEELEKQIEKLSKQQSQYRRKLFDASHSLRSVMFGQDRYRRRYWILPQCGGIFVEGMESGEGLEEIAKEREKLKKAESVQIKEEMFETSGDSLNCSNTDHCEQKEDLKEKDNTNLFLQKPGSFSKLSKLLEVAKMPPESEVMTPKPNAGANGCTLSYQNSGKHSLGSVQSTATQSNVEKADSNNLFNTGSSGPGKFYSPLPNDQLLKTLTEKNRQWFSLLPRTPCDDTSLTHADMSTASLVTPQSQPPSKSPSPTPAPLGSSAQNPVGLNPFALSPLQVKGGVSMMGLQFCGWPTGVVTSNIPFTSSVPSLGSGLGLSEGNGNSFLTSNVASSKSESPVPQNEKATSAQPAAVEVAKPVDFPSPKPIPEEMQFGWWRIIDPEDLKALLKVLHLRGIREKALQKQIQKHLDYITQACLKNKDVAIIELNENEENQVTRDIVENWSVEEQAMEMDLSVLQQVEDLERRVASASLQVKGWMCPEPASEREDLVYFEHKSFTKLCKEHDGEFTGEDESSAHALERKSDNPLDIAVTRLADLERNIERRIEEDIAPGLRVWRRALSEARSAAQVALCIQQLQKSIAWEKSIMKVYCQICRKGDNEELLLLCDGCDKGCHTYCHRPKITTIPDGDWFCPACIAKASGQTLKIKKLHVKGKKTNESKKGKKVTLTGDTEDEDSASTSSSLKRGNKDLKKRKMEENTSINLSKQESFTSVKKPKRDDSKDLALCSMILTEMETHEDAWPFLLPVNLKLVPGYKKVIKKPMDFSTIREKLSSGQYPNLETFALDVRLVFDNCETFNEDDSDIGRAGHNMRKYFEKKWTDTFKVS
Chain of Histone acetyltransferase KAT2B (Homo sapiens) (Q92831 whole entry, looked up, canonical isoform): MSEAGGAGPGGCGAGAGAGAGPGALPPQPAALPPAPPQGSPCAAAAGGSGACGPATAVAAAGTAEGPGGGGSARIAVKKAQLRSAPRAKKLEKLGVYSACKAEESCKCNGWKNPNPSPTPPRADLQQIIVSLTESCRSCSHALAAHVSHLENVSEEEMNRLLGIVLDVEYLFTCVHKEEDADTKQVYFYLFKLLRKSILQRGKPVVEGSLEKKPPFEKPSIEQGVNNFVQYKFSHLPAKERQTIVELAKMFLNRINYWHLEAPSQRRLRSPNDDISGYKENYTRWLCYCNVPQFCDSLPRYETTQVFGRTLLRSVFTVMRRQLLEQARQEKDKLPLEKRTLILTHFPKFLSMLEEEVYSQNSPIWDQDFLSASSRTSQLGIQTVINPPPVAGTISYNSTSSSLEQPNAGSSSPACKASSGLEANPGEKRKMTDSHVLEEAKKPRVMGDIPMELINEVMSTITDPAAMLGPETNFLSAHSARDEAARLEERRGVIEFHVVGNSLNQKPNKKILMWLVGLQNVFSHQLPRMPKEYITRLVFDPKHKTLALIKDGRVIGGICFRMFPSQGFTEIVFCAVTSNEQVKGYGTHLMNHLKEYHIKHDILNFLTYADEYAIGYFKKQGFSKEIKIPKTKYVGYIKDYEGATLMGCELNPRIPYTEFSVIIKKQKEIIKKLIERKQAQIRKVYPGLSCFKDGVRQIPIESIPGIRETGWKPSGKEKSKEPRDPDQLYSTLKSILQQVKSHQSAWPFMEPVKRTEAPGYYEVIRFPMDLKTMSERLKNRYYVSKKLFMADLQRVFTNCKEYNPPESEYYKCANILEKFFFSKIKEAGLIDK

Compound: CN1Cc2cc(S(=O)(=O)N3CCCC3)ccc2NC1=O
IC50 [1]: 4800 nM

Compound: Cc1ccc(S(=O)(=O)Nc2ccc3c(c2)CN(C)C(=O)N3)cc1
IC50 [1]: 390 nM

Compound: CN1Cc2cc(NS(=O)(=O)c3ccc(C#N)cc3)ccc2NC1=O
IC50 [1]: 2300 nM

Compound: CCNS(=O)(=O)c1ccc2c(c1)CN(C)C(=O)N2
IC50 [1]: 1900 nM

Compound: COc1cccc(S(=O)(=O)Nc2ccc3c(c2)CN(C)C(=O)N3)c1
IC50 [1]: 730 nM

Compound: CN1Cc2cc(NS(=O)(=O)c3ccc(F)cc3Cl)ccc2NC1=O
IC50 [1]: 180 nM

Compound: COc1ccc(S(=O)(=O)Nc2ccc3c(c2)CN(C)C(=O)N3)cc1
IC50 [1]: 880 nM

Further lines, with some results ahead:

IC50 [1]: 360 nM
Compound: CN1Cc2cc(NS(=O)(=O)c3ccccc3F)ccc2NC1=O

Tmax [2]: 1 h
half-life [3]: 120 min
Cmax [4]: 58 ng/mL
fraction unbound [5]: 0.31
concentration at 7 h [6]: 62 ng/mL
bioavailability [7]: 32%
t1/2 (Liver microsomes): > 120 min
half-life [8]: 60 min
clearance [9]: 18 mL/min/kg
Vd [10]: 1 L/kg
ΔTm [11]: 0.3 °C
ΔTm [12]: 0.81 °C
ΔTm [13]: 0.83 °C
ΔTm [14]: 2.08 °C
ΔTm [15]: 5.45 °C
ΔTm [16]: 5.24 °C
ΔTm [17]: 5.32 °C
ΔTm [18]: 4.61 °C
ΔTm (CREB-binding protein [19]): 1.7 °C
Kd (CREB-binding protein [20]): 49 µM
Compound: COc1ccccc1S(=O)(=O)Nc1ccc2c(c1)CN(C)C(=O)N2
EC50 (PBMC): 1890 nM

IC50 [1]: 470 nM
Compound: CN1Cc2cc(NS(=O)(=O)c3ccccc3C(F)(F)F)ccc2NC1=O

IC50 [1]: 220 nM
Compound: Cc1ccccc1S(=O)(=O)Nc1ccc2c(c1)CN(C)C(=O)N2

IC50 [1]: 880 nM
Compound: CN1Cc2cc(NS(=O)(=O)c3ccccc3)ccc2NC1=O
